Experimental data reported in ChEMBL document CHEMBL5696442, “Discovery of type II inhibitors of TGFβ-activated kinase 1 (TAK1) and mitogen-activated protein kinase kinase kinase kinase 2 (MAP4K2)” (J Med Chem, 2015).

Assays:
[1] = target: T1, Kinase suppressor of Ras 1 (Homo sapiens) (UniProt Q8IVT5); experiment: Inhibition of KSR1 ACT labeling site harbouring SKNVFYDNGK in human A-375 cells at 0.05 uM by KiNativ Profiling analysis relative to control; format: cell-based
T1 sequence (whole entry): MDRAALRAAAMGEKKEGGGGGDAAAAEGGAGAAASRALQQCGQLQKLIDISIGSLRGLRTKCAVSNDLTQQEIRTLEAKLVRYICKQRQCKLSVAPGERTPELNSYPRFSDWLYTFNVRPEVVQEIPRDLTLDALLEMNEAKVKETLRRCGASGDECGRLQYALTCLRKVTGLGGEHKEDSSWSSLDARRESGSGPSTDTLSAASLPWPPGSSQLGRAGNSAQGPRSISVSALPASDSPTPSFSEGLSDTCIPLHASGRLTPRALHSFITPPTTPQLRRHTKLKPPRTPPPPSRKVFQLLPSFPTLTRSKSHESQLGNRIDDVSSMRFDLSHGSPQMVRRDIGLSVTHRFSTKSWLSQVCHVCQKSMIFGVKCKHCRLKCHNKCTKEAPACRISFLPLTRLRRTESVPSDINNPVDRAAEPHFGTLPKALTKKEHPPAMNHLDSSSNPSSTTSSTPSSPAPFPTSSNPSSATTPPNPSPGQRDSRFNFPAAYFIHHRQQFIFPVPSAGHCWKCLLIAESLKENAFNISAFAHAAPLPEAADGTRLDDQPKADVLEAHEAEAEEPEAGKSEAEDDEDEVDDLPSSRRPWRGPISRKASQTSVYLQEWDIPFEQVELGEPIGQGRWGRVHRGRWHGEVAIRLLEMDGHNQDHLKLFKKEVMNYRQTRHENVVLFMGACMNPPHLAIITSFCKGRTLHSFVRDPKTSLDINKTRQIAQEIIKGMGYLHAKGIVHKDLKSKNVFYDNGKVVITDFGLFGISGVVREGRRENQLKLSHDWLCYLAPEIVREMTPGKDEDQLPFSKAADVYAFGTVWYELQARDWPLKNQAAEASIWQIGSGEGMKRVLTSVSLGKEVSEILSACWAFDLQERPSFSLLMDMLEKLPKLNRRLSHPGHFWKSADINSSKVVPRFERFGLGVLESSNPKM

[2] = target: Serine/threonine-protein kinase PLK1 (Homo sapiens) (UniProt P53350); experiment: Inhibition of PLK1 Lys1 labeling site in human A-375 cells at 0.5 uM by KiNativ Profiling analysis relative to control; format: cell-based
Sequence of Serine/threonine-protein kinase PLK1 (Homo sapiens) (P53350 whole entry): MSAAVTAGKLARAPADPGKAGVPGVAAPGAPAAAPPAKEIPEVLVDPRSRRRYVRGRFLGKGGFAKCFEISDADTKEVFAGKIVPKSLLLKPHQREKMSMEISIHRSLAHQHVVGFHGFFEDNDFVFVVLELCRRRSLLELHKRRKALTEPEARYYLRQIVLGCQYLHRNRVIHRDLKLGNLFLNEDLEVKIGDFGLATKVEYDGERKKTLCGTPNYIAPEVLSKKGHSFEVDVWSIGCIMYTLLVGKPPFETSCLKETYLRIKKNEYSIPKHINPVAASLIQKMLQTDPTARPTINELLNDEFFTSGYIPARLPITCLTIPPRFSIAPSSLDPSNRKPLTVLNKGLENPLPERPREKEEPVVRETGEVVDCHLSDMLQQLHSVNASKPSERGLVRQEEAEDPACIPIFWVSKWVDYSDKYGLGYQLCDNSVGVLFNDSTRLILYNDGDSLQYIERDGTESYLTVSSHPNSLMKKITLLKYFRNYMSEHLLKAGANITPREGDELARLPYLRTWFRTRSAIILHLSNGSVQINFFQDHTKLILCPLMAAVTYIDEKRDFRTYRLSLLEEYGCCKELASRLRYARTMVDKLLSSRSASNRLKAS

[3] = target: Aurora kinase B (Homo sapiens) (UniProt Q96GD4); experiment: Inhibition of AurB ATP Loop labeling site in human A-375 cells at 0.05 uM by KiNativ Profiling analysis relative to control; format: cell-based
Sequence of Aurora kinase B (Homo sapiens) (Q96GD4 whole entry): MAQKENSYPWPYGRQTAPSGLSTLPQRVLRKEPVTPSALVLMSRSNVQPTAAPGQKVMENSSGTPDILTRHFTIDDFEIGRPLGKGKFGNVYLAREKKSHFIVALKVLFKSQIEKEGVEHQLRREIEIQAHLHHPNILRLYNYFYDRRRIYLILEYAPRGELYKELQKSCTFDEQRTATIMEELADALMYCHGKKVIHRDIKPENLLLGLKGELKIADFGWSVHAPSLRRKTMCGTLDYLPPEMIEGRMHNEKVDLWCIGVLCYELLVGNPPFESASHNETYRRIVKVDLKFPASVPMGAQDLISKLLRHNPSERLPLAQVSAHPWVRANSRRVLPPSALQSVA

[4] = target: RAC-beta serine/threonine-protein kinase (Homo sapiens) (UniProt P31751); experiment: Inhibition of AKT2 ATP Loop labeling site in human A-375 cells at 0.5 uM by KiNativ Profiling analysis relative to control; format: cell-based
Sequence of RAC-beta serine/threonine-protein kinase (Homo sapiens) (P31751 whole entry): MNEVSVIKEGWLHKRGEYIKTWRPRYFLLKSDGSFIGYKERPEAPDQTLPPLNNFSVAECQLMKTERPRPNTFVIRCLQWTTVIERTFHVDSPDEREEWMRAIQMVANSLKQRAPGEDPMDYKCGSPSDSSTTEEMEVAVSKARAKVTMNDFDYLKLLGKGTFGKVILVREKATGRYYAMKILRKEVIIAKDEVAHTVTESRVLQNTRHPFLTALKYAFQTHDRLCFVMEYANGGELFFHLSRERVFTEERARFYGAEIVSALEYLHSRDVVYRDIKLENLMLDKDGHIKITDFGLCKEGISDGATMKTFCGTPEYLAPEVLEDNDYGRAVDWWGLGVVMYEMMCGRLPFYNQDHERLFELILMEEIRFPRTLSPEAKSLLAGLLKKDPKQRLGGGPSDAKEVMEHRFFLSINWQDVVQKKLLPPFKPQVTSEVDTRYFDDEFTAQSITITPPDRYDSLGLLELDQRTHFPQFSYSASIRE
In short: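 Live A375 melanoma cells were treated with compound at 5 or 0.5 μM, then lysed. The lysates were labeled with a lysine-reactive ATP or ADP-biotin probe. Kinase protection from probe labeling was measured by KiNativ.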

[5] = target: 5'-AMP-activated protein kinase catalytic subunit alpha-2 (Homo sapiens) (UniProt P54646); experiment: Inhibition of AMPKa2 Lys1 labeling site in human A-375 cells at 0.05 uM by KiNativ Profiling analysis relative to control; format: cell-based
Sequence of 5'-AMP-activated protein kinase catalytic subunit alpha-2 (Homo sapiens) (P54646 whole entry, looked up): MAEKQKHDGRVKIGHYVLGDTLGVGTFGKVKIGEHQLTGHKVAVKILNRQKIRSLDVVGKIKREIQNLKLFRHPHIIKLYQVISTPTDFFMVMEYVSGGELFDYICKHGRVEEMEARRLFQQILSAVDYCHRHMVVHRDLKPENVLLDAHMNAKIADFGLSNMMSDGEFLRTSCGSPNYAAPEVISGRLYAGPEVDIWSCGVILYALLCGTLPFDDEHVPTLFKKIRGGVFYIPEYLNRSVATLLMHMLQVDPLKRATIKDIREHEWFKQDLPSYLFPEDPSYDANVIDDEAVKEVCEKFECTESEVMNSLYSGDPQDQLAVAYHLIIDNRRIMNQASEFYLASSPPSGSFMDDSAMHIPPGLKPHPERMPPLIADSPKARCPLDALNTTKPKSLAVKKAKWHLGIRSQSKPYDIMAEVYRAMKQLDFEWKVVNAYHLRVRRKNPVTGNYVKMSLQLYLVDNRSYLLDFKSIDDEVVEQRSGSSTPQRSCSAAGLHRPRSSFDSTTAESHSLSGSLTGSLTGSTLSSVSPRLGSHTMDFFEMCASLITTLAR

[6] = target: Cyclin-dependent kinase 18 (Homo sapiens) (UniProt Q07002); experiment: Inhibition of PCTAIRE3 Lys1 labeling site harbouringSKLTENLVALKEIR in human A-375 cells at 5 uM by KiNativ Profiling analysis relative to control; format: cell-based
Sequence of Cyclin-dependent kinase 18 (Homo sapiens) (Q07002 whole entry): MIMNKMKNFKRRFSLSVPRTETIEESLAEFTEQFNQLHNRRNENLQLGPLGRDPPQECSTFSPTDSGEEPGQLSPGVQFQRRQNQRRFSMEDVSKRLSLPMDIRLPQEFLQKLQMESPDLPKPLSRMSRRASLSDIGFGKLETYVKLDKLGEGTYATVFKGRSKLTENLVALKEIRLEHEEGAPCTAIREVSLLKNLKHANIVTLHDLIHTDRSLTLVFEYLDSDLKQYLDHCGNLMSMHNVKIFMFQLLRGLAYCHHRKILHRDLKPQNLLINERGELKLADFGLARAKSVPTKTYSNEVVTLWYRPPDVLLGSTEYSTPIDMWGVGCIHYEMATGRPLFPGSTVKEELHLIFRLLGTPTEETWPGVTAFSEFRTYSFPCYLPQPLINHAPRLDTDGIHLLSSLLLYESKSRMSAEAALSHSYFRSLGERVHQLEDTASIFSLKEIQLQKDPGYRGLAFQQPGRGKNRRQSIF
In short: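 Live A375 melanoma cells were treated with compound at 5 or 0.5 μM, then lysed. Lysates were labeled with a lysine-reactive ATP or ADP-biotin probe. Read-out was the compound's protection of kinase labeling sites from probe labeling (KiNativ).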

[7] = target: Tyrosine-protein kinase JAK1 (Homo sapiens) (UniProt P23458); experiment: Inhibition of JAK1 in human A-375 cells at 5 uM by KiNativ Profiling analysis relative to control; format: cell-based
Sequence of Tyrosine-protein kinase JAK1 (Homo sapiens) (P23458 whole entry): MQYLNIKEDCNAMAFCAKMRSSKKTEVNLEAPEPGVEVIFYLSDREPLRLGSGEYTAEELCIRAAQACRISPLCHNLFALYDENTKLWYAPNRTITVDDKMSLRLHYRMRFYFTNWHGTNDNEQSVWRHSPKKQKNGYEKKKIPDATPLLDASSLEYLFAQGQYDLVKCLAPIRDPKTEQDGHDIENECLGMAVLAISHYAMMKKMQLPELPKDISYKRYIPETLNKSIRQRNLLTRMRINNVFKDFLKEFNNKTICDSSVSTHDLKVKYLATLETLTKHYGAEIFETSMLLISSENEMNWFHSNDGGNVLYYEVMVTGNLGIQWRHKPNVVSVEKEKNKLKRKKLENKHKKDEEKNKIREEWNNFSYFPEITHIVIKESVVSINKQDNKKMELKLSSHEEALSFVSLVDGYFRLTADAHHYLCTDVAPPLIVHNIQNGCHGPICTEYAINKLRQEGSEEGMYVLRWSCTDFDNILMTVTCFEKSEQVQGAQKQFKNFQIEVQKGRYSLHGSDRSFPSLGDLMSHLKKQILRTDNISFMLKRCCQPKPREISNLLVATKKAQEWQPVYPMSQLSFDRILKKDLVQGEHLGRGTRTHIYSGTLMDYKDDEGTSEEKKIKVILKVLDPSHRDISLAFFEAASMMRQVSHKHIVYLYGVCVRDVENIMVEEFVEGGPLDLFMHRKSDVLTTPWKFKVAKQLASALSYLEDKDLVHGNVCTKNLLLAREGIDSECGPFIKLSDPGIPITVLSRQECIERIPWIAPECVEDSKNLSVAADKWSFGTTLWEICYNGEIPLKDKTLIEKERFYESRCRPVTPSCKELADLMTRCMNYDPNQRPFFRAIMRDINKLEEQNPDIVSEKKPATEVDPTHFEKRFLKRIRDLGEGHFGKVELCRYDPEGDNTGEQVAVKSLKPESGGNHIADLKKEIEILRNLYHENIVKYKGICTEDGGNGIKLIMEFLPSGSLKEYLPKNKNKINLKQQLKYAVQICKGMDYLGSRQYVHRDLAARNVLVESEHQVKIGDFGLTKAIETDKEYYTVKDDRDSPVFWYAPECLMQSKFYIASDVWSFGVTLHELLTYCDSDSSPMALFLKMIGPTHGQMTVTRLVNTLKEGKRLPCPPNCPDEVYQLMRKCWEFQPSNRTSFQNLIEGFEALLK

[8] = target: T2, Serine/threonine-protein kinase Nek9 (Homo sapiens) (UniProt Q8TD19); experiment: Inhibition of NEK9 Lys1 labeling site harbouring TEDDSLVVWKEVDLTR in human A-375 cells at 0.5 uM by KiNativ Profiling analysis relative to control; format: cell-based
T2 sequence (whole entry): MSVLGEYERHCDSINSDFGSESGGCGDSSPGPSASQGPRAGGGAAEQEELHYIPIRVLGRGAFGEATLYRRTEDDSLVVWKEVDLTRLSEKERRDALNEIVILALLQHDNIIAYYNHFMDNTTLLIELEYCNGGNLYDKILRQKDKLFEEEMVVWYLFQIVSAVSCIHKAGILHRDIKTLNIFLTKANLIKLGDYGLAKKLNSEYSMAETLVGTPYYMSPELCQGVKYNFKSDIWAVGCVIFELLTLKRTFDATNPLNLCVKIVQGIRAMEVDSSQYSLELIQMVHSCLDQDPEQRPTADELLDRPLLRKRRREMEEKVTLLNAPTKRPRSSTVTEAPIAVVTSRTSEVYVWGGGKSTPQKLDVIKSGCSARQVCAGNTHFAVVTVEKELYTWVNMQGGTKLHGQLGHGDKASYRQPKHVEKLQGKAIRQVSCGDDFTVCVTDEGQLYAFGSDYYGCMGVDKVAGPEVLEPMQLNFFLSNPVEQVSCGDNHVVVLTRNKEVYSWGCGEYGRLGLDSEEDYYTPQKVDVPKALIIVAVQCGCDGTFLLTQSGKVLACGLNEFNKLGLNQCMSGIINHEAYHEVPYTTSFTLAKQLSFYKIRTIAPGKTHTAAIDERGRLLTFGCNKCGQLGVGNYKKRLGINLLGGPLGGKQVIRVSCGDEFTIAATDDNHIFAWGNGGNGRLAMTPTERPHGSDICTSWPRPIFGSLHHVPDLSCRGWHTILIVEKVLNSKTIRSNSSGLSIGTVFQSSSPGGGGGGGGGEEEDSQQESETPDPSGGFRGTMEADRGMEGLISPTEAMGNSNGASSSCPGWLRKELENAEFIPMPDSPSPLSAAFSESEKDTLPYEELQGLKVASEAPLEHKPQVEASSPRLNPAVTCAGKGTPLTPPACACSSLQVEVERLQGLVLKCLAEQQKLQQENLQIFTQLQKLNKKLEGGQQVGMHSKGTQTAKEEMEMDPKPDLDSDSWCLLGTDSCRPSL

[9] = target: Tyrosine-protein kinase ABL2 (Homo sapiens, UniProt P42684); experiment: Inhibition of ARG ACT labeling site in human Huh-7 cell lysate at 1 uM by KiNativ Profiling analysis relative to control; format: subcellular
Sequence of Tyrosine-protein kinase ABL2 (P42684 whole entry): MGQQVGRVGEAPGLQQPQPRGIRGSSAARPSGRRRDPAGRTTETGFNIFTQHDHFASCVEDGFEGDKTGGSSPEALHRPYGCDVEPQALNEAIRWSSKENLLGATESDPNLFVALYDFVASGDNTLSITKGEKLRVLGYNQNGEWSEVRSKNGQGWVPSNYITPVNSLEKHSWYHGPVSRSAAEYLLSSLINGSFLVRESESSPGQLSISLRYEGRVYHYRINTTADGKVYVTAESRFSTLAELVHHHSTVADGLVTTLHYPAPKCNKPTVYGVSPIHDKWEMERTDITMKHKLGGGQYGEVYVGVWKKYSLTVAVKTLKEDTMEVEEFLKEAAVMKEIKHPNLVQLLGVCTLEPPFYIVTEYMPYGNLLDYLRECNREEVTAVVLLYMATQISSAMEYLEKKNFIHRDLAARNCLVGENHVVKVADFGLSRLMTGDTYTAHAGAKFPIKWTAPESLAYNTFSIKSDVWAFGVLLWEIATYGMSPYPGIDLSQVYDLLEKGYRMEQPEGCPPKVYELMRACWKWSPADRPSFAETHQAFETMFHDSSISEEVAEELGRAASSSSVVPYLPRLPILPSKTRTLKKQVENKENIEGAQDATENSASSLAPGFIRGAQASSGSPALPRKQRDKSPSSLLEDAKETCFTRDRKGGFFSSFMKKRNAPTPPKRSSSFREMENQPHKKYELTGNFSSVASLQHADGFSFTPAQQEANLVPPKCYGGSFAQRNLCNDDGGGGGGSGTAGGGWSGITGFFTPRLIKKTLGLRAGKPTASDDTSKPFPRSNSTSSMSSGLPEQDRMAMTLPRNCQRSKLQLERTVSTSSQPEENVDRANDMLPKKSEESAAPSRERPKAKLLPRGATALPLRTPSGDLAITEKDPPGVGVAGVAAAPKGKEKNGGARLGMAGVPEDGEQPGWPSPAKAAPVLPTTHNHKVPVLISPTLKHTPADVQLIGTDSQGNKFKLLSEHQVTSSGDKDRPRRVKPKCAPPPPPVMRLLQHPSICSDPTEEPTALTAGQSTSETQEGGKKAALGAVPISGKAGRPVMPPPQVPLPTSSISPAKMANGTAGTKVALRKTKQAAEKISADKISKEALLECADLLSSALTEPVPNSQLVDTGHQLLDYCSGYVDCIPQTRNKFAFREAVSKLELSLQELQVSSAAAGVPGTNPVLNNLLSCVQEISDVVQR

| SMILES | inhibition [1] | inhibition [2] | inhibition [3] | inhibition [4] | inhibition [5] | inhibition [6] | inhibition [7] | inhibition [8] | inhibition [9] |
| --- | --- | --- | --- | --- | --- | --- | --- | --- | --- |
| CCN1CCN(Cc2ccc(NC(=O)c3ccc(C)c(/C=C/c4cnc5[nH]ccc5c4OC)c3)cc2C(F)(F)F)CC1 | 8.6% | -5.2% | 14.1% | 25.1% | 7.4% | 24.3% | 27% | -5% |  |
| CCN1CCN(Cc2ccc(NC(=O)c3ccc(C)c(Oc4ccnc5[nH]ccc45)c3)cc2C(F)(F)F)CC1 | 37% | -3.8% | 32.5% | -1.8% | 13.4% | 73.3% | 3.9% | -1.5% |  |
| CNc1cc(Oc2cc(C(=O)Nc3cc(-n4cnc(C)c4)cc(C(F)(F)F)c3)ccc2C)ncn1 |  |  |  |  |  |  |  |  | 59.7% |
| CNc1cc(Oc2cc(C(=O)Nc3cc(N4CCN(C)CC4)cc(C(F)(F)F)c3)ccc2C)ncn1 |  |  |  |  |  |  |  |  | 49.4% |
